# According to ChEMBL document CHEMBL4219113, “Pyridazine and pyridazinone derivatives as potent and selective factor XIa inhibitors” (Bioorg Med Chem Lett, 2018):
# Tests used:
# Coagulation factor XI = Coagulation factor XI (Homo sapiens, UniProt P03951); test: Inhibition of human factor 11a using pyro-Glu-Pro-Arg-pNA as substrate measured after 10 to 120 mins by spectrophotometric method
# Plasma = test: Anticoagulant activity in human plasma assessed as increase in activated partial thromboplastin time; format: functional
# In short: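 In vitro clotting test in human plasma measuring activated partial thromboplastin time (aPTT). EC1.5x is the concentration that extends aPTT to 1.5-fold.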
# [1] = Half life in human liver microsomes pretreated for 5 mins followed by NADPH addition by UV-LC/MS analysis; format: ADME, microsome
# [2] = Clearance in dog at 0.2 to 0.5 mg/kg, po or 0.2 to 0.4 mg/kg, iv administered as cassette dose; format: ADME, organism-based, Canis lupus familiaris; details: in vivo
# In short: (§1)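 Dogs received cassette dosing at 0.2–0.5 mg/kg orally and 0.2–0.4 mg/kg intravenously. The iv vehicle was 10% DMAC, 10% EtOH, 10% PG and 70% water. The oral vehicle was 10% EtOH, 70% PEG400 and 20% TPGS.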
# [3] = Volume of distribution at steady state in dog at 0.2 to 0.5 mg/kg, po or 0.2 to 0.4 mg/kg, iv administered as cassette dose; format: ADME, organism-based, Canis lupus familiaris; details: in vivo, read-out: Vdss; in short: as §1
# [4] = Half life in dog at 0.2 to 0.5 mg/kg, po or 0.2 to 0.4 mg/kg, iv administered as cassette dose; format: ADME, organism-based, Canis lupus familiaris; details: in vivo; in short: as §1
# [5] = Oral bioavailability in dog at 0.2 to 0.5 mg/kg; format: ADME, organism-based, Canis lupus familiaris; details: in vivo; in short: as §1
# Coagulation factor VII = target: T1, Coagulation factor VII (Homo sapiens, UniProt P08709); test: Inhibition of human factor 7a
# T1 sequence (P08709 whole entry): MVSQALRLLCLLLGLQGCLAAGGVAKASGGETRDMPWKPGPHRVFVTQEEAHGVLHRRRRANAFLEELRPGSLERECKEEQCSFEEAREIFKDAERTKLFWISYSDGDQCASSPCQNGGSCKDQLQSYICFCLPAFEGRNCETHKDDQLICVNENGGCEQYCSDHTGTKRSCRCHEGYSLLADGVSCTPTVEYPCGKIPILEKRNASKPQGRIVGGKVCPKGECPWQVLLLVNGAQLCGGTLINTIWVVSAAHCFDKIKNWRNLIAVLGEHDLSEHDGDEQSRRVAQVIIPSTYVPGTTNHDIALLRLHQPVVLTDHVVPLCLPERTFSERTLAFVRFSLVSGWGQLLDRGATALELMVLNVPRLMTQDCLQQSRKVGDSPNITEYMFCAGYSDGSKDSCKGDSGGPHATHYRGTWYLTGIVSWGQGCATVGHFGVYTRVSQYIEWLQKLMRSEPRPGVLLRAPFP
# Coagulation factor X = Coagulation factor X (Homo sapiens, UniProt P00742); test: Inhibition of human factor 10a
# Chain of Coagulation factor X (P00742 41-179 limits assumed): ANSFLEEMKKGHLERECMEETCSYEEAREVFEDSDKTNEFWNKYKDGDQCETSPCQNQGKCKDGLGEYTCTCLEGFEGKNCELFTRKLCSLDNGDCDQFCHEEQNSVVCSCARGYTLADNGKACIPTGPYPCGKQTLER
# Chain of Coagulation factor X (P00742 235-488 limits assumed): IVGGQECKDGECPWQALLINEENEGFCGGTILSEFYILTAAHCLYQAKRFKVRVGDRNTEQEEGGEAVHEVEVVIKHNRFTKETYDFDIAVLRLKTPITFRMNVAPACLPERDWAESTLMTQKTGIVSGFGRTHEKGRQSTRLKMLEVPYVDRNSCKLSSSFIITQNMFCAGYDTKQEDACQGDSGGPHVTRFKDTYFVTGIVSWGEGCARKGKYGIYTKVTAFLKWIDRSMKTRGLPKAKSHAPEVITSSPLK
# Prothrombin = Prothrombin (Homo sapiens, UniProt P00734); test: Inhibition of human thrombin
# Trypsin = Trypsin (Homo sapiens, UniProt P07477+P07478+P35030); test: Inhibition of human trypsin; format: protein assay
# Plasma kallikrein = Plasma kallikrein (Homo sapiens, UniProt P03952); test: Inhibition of human plasma kallikrein
# Chain of Plasma kallikrein (P03952 20-390 limits assumed): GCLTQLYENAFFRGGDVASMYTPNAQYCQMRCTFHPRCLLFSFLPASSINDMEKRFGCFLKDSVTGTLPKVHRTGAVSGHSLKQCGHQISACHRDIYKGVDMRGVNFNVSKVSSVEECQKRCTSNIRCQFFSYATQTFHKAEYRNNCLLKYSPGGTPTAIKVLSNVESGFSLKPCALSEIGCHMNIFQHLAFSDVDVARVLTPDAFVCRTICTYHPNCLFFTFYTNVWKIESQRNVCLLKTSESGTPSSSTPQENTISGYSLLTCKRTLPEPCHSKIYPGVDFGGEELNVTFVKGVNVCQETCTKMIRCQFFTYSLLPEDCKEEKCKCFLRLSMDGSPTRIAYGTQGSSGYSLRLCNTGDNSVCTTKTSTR
# Chain of Plasma kallikrein (P03952 391-638 limits assumed): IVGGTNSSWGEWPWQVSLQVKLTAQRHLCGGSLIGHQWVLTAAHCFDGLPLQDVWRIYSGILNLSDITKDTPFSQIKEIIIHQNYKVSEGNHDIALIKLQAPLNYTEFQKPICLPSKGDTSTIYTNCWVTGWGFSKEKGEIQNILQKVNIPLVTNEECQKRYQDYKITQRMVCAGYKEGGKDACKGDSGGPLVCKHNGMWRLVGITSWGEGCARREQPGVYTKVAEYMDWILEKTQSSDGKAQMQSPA
# [6] = target: Vitamin K-dependent protein C (Homo sapiens, UniProt P04070); test: Inhibition of human activated protein C
# Chain of Vitamin K-dependent protein C (P04070 43-197 limits assumed): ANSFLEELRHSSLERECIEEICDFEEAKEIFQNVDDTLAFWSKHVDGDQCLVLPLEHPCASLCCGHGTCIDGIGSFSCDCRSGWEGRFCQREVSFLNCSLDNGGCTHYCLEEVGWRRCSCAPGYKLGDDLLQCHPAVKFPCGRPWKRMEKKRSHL
# Chain of Vitamin K-dependent protein C (P04070 212-461 limits assumed): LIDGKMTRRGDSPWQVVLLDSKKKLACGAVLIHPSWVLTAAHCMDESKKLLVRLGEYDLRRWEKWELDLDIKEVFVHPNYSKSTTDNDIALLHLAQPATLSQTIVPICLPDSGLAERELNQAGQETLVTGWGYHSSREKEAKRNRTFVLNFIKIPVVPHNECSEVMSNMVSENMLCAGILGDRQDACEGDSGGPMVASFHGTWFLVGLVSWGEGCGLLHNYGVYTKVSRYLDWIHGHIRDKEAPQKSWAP
# Plasminogen = Plasminogen (Homo sapiens, UniProt P00747); test: Inhibition of human plasmin
# Chain of Plasminogen (P00747 97-580 limits assumed): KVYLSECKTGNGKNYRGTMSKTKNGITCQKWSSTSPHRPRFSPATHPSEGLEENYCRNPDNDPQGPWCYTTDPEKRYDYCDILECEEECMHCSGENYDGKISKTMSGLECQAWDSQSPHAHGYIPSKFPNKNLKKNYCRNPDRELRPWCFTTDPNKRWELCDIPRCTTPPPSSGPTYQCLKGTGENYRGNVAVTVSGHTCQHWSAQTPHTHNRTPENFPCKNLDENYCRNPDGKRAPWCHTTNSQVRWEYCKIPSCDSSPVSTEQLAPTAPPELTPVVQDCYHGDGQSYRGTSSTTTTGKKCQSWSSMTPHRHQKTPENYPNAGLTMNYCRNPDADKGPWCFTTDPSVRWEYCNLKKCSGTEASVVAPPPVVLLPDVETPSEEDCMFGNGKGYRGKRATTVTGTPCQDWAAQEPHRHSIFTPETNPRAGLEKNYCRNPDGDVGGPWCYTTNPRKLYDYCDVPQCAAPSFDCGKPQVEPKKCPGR
# Chain of Plasminogen (P00747 581-810 limits assumed): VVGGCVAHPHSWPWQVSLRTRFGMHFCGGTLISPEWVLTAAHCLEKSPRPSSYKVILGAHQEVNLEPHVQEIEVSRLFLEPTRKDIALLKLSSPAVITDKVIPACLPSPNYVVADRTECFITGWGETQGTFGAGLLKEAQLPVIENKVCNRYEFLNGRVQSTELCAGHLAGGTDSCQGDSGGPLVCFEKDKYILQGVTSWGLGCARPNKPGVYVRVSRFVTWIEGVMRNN
# [7] = target: Tissue-type plasminogen activator (Homo sapiens, UniProt P00750); test: Inhibition of human TPA
# Chain of Tissue-type plasminogen activator (P00750 whole entry): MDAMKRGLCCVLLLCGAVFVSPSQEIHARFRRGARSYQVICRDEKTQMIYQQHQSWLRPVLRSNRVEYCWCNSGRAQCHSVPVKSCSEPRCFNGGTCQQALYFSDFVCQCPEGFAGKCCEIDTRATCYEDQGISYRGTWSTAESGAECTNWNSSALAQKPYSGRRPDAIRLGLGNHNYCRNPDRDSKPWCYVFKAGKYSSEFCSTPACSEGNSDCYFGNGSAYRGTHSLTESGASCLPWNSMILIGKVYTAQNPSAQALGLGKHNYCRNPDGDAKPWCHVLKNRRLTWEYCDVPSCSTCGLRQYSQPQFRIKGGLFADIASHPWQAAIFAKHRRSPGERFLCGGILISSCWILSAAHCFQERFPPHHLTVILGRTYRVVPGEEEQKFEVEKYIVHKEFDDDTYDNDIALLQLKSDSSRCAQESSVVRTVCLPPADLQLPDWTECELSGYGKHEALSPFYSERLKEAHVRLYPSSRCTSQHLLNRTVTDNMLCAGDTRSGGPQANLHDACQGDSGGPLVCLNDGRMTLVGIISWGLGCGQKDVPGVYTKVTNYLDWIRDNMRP
# [8] = target: Urokinase-type plasminogen activator (Homo sapiens, UniProt P00749); test: Inhibition of human urokinase
# [9] = Inhibition of human chymotrypsin
# Coagulation factor IX = Coagulation factor IX (Homo sapiens, UniProt P00740); test: Inhibition of human factor 9a
# Chain of Coagulation factor IX (P00740 47-191 limits assumed): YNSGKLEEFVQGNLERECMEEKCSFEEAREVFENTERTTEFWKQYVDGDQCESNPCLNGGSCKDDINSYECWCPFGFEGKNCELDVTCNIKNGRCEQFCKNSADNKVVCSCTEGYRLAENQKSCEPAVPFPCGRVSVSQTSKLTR
# Chain of Coagulation factor IX (P00740 227-461 limits assumed): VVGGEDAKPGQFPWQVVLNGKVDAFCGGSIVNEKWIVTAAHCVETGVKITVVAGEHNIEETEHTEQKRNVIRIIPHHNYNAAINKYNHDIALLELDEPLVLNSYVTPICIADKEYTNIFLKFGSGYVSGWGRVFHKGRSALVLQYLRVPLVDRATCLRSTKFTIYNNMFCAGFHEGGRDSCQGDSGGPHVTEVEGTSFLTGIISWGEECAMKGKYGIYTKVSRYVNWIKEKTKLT
# [10] = Oral bioavailability in dog at 0.5 mg/kg; format: ADME, organism-based, Canis lupus familiaris; details: in vivo; in short: as §1
# Chain of Coagulation factor XI (P03951 19-387 limits assumed): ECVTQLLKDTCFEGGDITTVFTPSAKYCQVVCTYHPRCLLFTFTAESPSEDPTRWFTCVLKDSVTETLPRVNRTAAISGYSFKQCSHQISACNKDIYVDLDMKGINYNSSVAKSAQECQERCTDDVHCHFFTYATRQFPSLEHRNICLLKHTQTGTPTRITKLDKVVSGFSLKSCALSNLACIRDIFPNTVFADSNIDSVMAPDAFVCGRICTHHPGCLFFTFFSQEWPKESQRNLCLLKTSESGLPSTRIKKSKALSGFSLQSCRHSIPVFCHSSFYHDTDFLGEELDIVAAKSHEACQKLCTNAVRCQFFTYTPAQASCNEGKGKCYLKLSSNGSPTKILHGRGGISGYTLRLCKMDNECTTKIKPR
# Chain of Coagulation factor XI (P03951 388-625 limits assumed): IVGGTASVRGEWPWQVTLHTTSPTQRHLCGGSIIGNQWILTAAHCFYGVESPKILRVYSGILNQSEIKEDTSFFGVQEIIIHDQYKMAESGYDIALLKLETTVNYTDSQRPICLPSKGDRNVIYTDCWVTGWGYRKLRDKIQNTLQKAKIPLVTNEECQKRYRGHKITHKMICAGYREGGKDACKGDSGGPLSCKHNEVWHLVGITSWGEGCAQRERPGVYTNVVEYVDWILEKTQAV
Structure (SMILES),Ki (Coagulation factor XI) [nM],half-life [1] [min],clearance [2] [mL/min/kg],Vd [3] [L/kg],half-life [4] [min],bioavailability [5] [%],EC1.5 (Plasma) [µM],other results
COC(=O)Nc1ccc(-c2cc([C@H](Cc3ccccc3)NC(=O)/C=C/c3cc(Cl)ccc3-n3cnnn3)nnc2C(=O)O)cc1,11,,,,,,32,
CNC(=O)c1nnc([C@H](Cc2ccccc2)NC(=O)/C=C/c2cc(Cl)ccc2-n2cnnn2)cc1-c1ccc(NC(=O)OC)cc1,31,,,,,,45,
COC(=O)Nc1ccc(-c2cc([C@H](CC(=O)N3CC[C@@H](O)C3)NC(=O)/C=C/c3cc(Cl)ccc3-n3cnnn3)nnc2Cl)cc1,26,,,,,,7.5,
COC(=O)Nc1ccc(-c2cc([C@H](Cc3ccc(F)cc3)NC(=O)/C=C/c3cc(Cl)ccc3-n3cnnn3)nnc2Cl)cc1,9.3,20,5.1,1.5,402,12,22,
COC(=O)Nc1ccc(-c2cc([C@H](Cc3ccccc3)NC(=O)/C=C/c3cc(Cl)ccc3-n3cnnn3)nnc2OC)cc1,36,,,,,,50,
COC(=O)Nc1ccc(-c2cc([C@H](C[C@@H]3CCCN(C(C)=O)C3)NC(=O)/C=C/c3cc(Cl)ccc3-n3cnnn3)nnc2Cl)cc1,89,,,,,,8.8,
COC(=O)Nc1ccc(-c2nc([C@H](Cc3ccccc3)NC(=O)/C=C/c3cc(Cl)ccc3-n3cnnn3)[nH]c2Cl)cc1,,,,,,,5.3,
COC(=O)Nc1ccc(-c2cc([C@H](Cc3ccccc3)NC(=O)/C=C/c3cc(Cl)ccc3-n3cnnn3)nnc2C)cc1,10,5.1,9.2,1.2,120,14,11,Ki (Coagulation factor VII): > 13300 nM; Ki (Coagulation factor IX): 39300 nM; Ki (Coagulation factor X): > 3000 nM; Ki (Prothrombin): > 13300 nM; Ki (Trypsin): > 6220 nM; Ki (Plasma kallikrein): 1370 nM; Ki [6]: > 64400 nM; Ki (Plasminogen): > 53400 nM; Ki [7]: > 14700 nM; Ki [8]: > 29700 nM; Ki [9]: > 27200 nM
COC(=O)Nc1ccc(-c2cc([C@H](Cc3ccccc3)NC(=O)/C=C/c3cc(Cl)ccc3-n3cnnn3)nnc2Cl)cc1,9.6,8.6,6.3,2.3,426,16,9.3,Ki (Coagulation factor VII): > 13300 nM; Ki (Coagulation factor IX): > 73700 nM; Ki (Coagulation factor X): 200 nM; Ki (Prothrombin): > 13300 nM; Ki (Trypsin): > 6220 nM; Ki (Plasma kallikrein): > 6000 nM; Ki [6]: > 64400 nM; Ki (Plasminogen): 76600 nM; Ki [7]: 10100 nM; Ki [8]: > 29700 nM; Ki [9]: > 27200 nM
COC(=O)Nc1ccc(-c2ccnc([C@H](Cc3ccccc3)NC(=O)/C=C/c3cc(Cl)ccc3-n3cnnn3)c2)cc1,,,,,,,>40,bioavailability [10]: 34%
COC(=O)Nc1ccc(-c2cc([C@H](Cc3ccccc3)NC(=O)/C=C/c3cc(Cl)ccc3-n3cnnn3)c(=O)[nH]n2)cc1,22,,,,,,19,
COC(=O)Nc1ccc(-c2cc([C@H](Cc3ccccc3)NC(=O)/C=C/c3cc(Cl)ccc3-n3cnnn3)n[nH]c2=O)cc1,10,,,,,,11,
COC(=O)Nc1ccc(-c2cc([C@H](Cc3ccncc3)NC(=O)/C=C/c3cc(Cl)ccc3-n3cnnn3)nnc2Cl)cc1,12,2.8,,,,,6.2,
COC(=O)Nc1ccc(-c2cc([C@H](Cc3cccc(F)c3)NC(=O)/C=C/c3cc(Cl)ccc3-n3cnnn3)nnc2Cl)cc1,10,12,,,,,17,

# The remaining compounds from weak to strong by Ki (Coagulation factor XI), led by results:
Ki (Coagulation factor XI) [nM],half-life [1] [min],clearance [2] [mL/min/kg],Vd [3] [L/kg],half-life [4] [min],bioavailability [5] [%],Structure (SMILES),EC1.5 (Plasma) [µM],other results
7,9.1,8.9,1.3,108,18,COC(=O)Nc1ccc(-c2cnnc([C@H](Cc3ccccc3)NC(=O)/C=C/c3cc(Cl)ccc3-n3cnnn3)c2)cc1,14,Ki (Coagulation factor VII): > 13300 nM; Ki (Coagulation factor X): 840 nM; Ki (Prothrombin): > 13300 nM; Ki (Trypsin): > 6220 nM; Ki (Plasma kallikrein): 268 nM; Ki [6]: 68000 nM; Ki (Plasminogen): 38100 nM; Ki [7]: > 14700 nM; Ki [8]: > 29700 nM; Ki [9]: 11900 nM
6.6,36,24.7,1.2,54,< 3,COC(=O)Nc1ccc(-c2cc([C@H](CC(=O)N3CC[C@@H](O)C3)NC(=O)/C=C/c3cc(Cl)ccc3-n3cnnn3)c(Cl)nn2)cc1,1.6,
6.1,,,,,,COC(=O)Nc1ccc(-c2cc([C@H](Cc3ccccc3)NC(=O)/C=C/c3cc(Cl)ccc3-n3cnnn3)c(C)nn2)cc1,14,
4.1,9.6,18.2,1.4,66,< 3,COC(=O)Nc1ccc(-c2cc([C@H](Cc3ccccc3)NC(=O)/C=C/c3cc(Cl)ccc3-n3cnnn3)cnn2)cc1,3.5,
4,,,,,,COC(=O)Nc1ccc(-c2cc([C@H](CC(=O)N3CCN(C)CC3)NC(=O)/C=C/c3cc(Cl)ccc3-n3cnnn3)c(Cl)nn2)cc1,0.9,
1.9,31,15.5,2.1,108,< 3,COC(=O)Nc1ccc(-c2cc([C@H](Cc3ccccc3)NC(=O)/C=C/c3cc(Cl)ccc3-n3cnnn3)c(Cl)nn2)cc1,2.2,Ki (Coagulation factor VII): 3280 nM; Ki (Coagulation factor IX): 22000 nM; Ki (Coagulation factor X): 1940 nM; Ki (Prothrombin): 10600 nM; Ki (Trypsin): 3730 nM; Ki (Plasma kallikrein): 192 nM; Ki [6]: 16300 nM; Ki (Plasminogen): 4490 nM; Ki [7]: 994 nM; Ki [8]: 13300 nM; Ki [9]: 29600 nM
